Results: ChEMBL document CHEMBL4811274, “Epo-C12 inhibits peroxiredoxin 1 peroxidase activity” (Bioorg Med Chem, 2021)
pIC50: −log10 of the molar value. Calls of active or inactive are those of the source. No cut-off for these calls is given here.

Tests used:
[1] = target: Peroxiredoxin-1 (Homo sapiens) (UniProt Q06830); assay: Binding affinity to recombinant wild type Prx1 (unknown origin) expressed in human HEK293T cells at 1 uM incubated for 20 hrs by Western blot analysis
BALL-1 [2] = assay: Induction of apoptosis in human BALL-1 cells at 5 uM pretreated with GSH for 1.5 hrs followed by compound addition and measured after 24 hrs by annexin-V-FITC and PI staining based flow cytometry analysis; assay type: functional, cell-based
In short: (§1)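 BALL-1 cells (2×10⁵) pretreated 1.5 h at 37 °C with DMSO, 250 μM DTT, 1.5 mM GSH or 250 μM NAC, then ±5 μM compound for 24 h. Stained with annexin V-FITC (HEPES–NaOH/NaCl/CaCl2 buffer pH 7.4, 10 min), then 2 μg/mL PI; flow cytometry. Late apoptotic (annexin V+/PI+) percentage; octuplicate, mean ± SD, Tukey HSD.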

BALL-1 [3] = assay: Induction of ROS production in human BALL-1 cells incubated for 30 mins by DCFH-DA staining based flow cytometry analysis; assay type: functional, cell-based; conditions: dose 1-10 µM
In short: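 Cells (2×10⁵) loaded with 10 μM DCFH-DA for 10 min, then exposed to 1, 5 or 10 μM compound, DMSO vehicle, or 50 μM H2O2 for 30 min. Pellets resuspended in PBS; DCF fluorescence by flow cytometry (ex 488/em 530 nm). Fluorescence normalized to control; mean of two independent measurements, error as range.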

BALL-1 [4] = assay: Induction of apoptosis in human BALL-1 cells at 5 uM pretreated with DTT for 1.5 hrs followed by compound addition and measured after 24 hrs by annexin-V-FITC and PI staining based flow cytometry analysis; assay type: functional, cell-based
In short: as §1

BALL-1 [5] = assay: Induction of apoptosis in human BALL-1 cells at 5 uM pretreated with NAC for 1.5 hrs followed by compound addition and measured after 24 hrs by annexin-V-FITC and PI staining based flow cytometry analysis; assay type: functional, cell-based
In short: as §1

BALL-1 [6] = assay: Cytotoxicity against human BALL-1 cells assessed as reduction in cell viability incubated for 24 hrs by WST-8 assay; assay type: functional, cell-based; conditions: BALL-1, 24 h
In short: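 BALL-1 cells (RPMI 1640, 10% FBS, 37 °C, 5% CO2) seeded at 10,000 cells/well, exposed to a concentration range for 24 h, 0.1% DMSO. WST-8 reagent added, 2 h at 37 °C, absorbance 450 nm. Growth inhibition taken as sample/control absorbance ratio; IC50 reported as mean ± SD.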

[7] = target: Peroxiredoxin-1 (Homo sapiens) (UniProt Q06830); assay: Retention of chaperone activity of oxidized Prx1 (unknown origin) assessed as decrease in heat-induced citrate synthase aggregation at 25 uM incubated for 20 mins by light scattering assay
[8] = target: Peroxiredoxin-1 (Homo sapiens) (UniProt Q06830); assay: Inhibition of recombinant Prx1 (unknown origin) assessed as reduction in peroxidase activity at 50 uM incubated for 30 mins followed by H2O2 addition and measured after 20 mins by PEROXsay assay kit method relative to control; values are per cent of control; conditions: time 50.0 min

Sequence of Peroxiredoxin-1 (Homo sapiens) (Q06830 whole entry, looked up): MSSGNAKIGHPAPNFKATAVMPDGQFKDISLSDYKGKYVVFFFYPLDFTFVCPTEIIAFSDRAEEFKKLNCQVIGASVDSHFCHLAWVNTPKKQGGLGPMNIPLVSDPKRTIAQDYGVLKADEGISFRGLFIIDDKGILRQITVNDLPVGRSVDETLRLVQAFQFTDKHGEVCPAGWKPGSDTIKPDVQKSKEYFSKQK

| Activity [1] | Activity [7] | residual activity [8] [%] | Structure (SMILES) | Activity (BALL-1 [2]) | Activity (BALL-1 [3]) | Activity (BALL-1 [4]) | Activity (BALL-1 [5]) | pIC50 (BALL-1 [6]) |
| --- | --- | --- | --- | --- | --- | --- | --- | --- |
| Active | – | – | CC1(O)NC(=O)[C@@]2(C(=O)CCCCCCCCCCCNC(=O)CCCC[C@@H]3SC[C@@H]4NC(=O)N[C@@H]43)O[C@@H]12 (stereo partly specified) | – | – | – | – | – |
| – | Active | 56 | CCCCCCCCCCCC(=O)[C@]12O[C@H]1C(C)(O)NC2=O (stereo partly specified) | inactive | Dose-Dependent Effect | inactive | inactive | 5.36 |
| – | Active | 33 | [O-][n+]1c(CBr)c(CBr)[n+]([O-])c2ccccc21 | – | – | – | – | 5.98 |
